Assay results as given in ChEMBL document CHEMBL5724801, “EUbOPEN Chemogenomics Library - Multiplex” (2024).
Several values for one entry are separate records, joined by “and”; a condition that tells them apart may be missing. Equal entries are not always repeated.

System: Fibroblast
Assay: Multiplex assay against human fibroblast
Format: toxicity, cell-based
Summary of the method: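 Hoechst33342, BioTracker Green Microtubule Cytoskeleton Dye, MitoTracker Red and Annexin V Alexa Fluor 680 were added to live cells at seeding, and imaging on a CQ1 microscope at 37°C and 5% CO2 followed compound addition. Gating by CellPathfinder machine learning separated cells into Hoechst high-intensity objects or normal cells, then normal cells into healthy, pyknosed or fragmented nuclei, then pyknosed cells into mitotic or apoptotic. Per cents of healthy-nucleus cells are reported for the tubulin, mitochondrial-mass and membrane-permeability phenotypes.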

[1] = 12 h, 1 µM, compound concentration 1 uM
[2] = 12 h, 10 µM, compound concentration 10 uM
[3] = 24 h, 1 µM, compound concentration 1 uM
[4] = 24 h, 10 µM, compound concentration 10 uM
[5] = 48 h, 1 µM, compound concentration 1 uM
[6] = 48 h, 10 µM, compound concentration 10 uM

## CC(C)(C)c1cc(C(C)(C)C)c(NC(=O)c2c[nH]c3ccccc3c2=O)cc1O [IVACAFTOR]
[1]
  Population Apoptotic (%): 10.53% and 22.22%
  Population Healthy Nuclei (%): 60.13% and 75%
  Population Hoechst High Intensity Objects (%): 0%
  Population Membrane Permeable-Phenotype (%): 1.09% and 0.74%
  Population Mitotic Cells (%): 89.47% and 77.78%
  Population Normal (%): 100%
  Population Pyknosed Nuclei (%): 24.84% and 20%
  Population Tubulin-Different-Phenotype (%): 15.22% and 9.63%
  Total Cell Count: 153 and 180
[2]
  Population Apoptotic (%): 15.07% and 33.33%
  Population Fragmented Nuclei (%): 15.18% and 7.21%
  Population Healthy Nuclei (%): 46.6% and 73.87%
  Population Hoechst High Intensity Objects (%): 0%
  Population Membrane Permeable-Phenotype (%): 0% and 3.05%
  Population Mitochondria Different-Phenotype (%): 21.35% and 13.41%
  Population Mitotic Cells (%): 84.93% and 66.67%
  Population Normal (%): 100%
  Population Pyknosed Nuclei (%): 38.22% and 18.92%
  Population Tubulin-Different-Phenotype (%): 24.72% and 29.27%
  Total Cell Count: 191 and 222
[3]
  Population Apoptotic (%): 2.7% and 8%
  Population Fragmented Nuclei (%): 9.82% and 4.92%
  Population Healthy Nuclei (%): 67.48% and 81.42%
  Population Hoechst High Intensity Objects (%): 0%
  Population Membrane Permeable-Phenotype (%): 3.64% and 2.01%
  Population Mitochondria Different-Phenotype (%): 10.91% and 10.07%
  Population Mitotic Cells (%): 97.3% and 92%
  Population Normal (%): 100%
  Population Pyknosed Nuclei (%): 22.7% and 13.66%
  Population Tubulin-Different-Phenotype (%): 11.82% and 11.41%
  Total Cell Count: 163 and 183
[4]
  Population Apoptotic (%): 13.85% and 28.57%
  Population Fragmented Nuclei (%): 9.6% and 8.97%
  Population Healthy Nuclei (%): 53.67% and 78.48%
  Population Hoechst High Intensity Objects (%): 0%
  Population Membrane Permeable-Phenotype (%): 2.11% and 0.57%
  Population Mitochondria Different-Phenotype (%): 21.05% and 24.57%
  Population Mitotic Cells (%): 86.15% and 71.43%
  Population Normal (%): 100%
  Population Pyknosed Nuclei (%): 36.72% and 12.56%
  Population Tubulin-Different-Phenotype (%): 45.26% and 44%
  Total Cell Count: 177 and 223
[5]
  Population Fragmented Nuclei (%): 10.22% and 4.66%
  Population Healthy Nuclei (%): 83.33% and 86.53%
  Population Hoechst High Intensity Objects (%): 0%
  Population Membrane Permeable-Phenotype (%): 1.94% and 0%
  Population Mitotic Cells (%): 75% and 94.12%
  Population Normal (%): 100%
  Population Pyknosed Nuclei (%): 6.45% and 8.81%
  Population Tubulin-Different-Phenotype (%): 7.74% and 11.98%
  Total Cell Count: 186 and 193
[6]
  Population Apoptotic (%): 21.88% and 28.57%
  Population Fragmented Nuclei (%): 11.48% and 7.92%
  Population Healthy Nuclei (%): 73.21% and 86.25%
  Population Hoechst High Intensity Objects (%): 0%
  Population Membrane Permeable-Phenotype (%): 0.65% and 0.97%
  Population Mitochondria Different-Phenotype (%): 25.49% and 13.53%
  Population Mitotic Cells (%): 78.12% and 71.43%
  Population Normal (%): 100%
  Population Pyknosed Nuclei (%): 15.31% and 5.83%
  Population Tubulin-Different-Phenotype (%): 24.18% and 39.61%
  Total Cell Count: 209 and 240

## COc1ccc(CC(=O)NC(N/C(=N/C#N)Nc2cccc3ncccc23)C(C)(C)C)cc1OC (centres undefined)
[1]
  Population Fragmented Nuclei (%): 9.24% and 8.25%
  Population Healthy Nuclei (%): 64.67% and 81.55%
  Population Hoechst High Intensity Objects (%): 0%
  Population Membrane Permeable-Phenotype (%): 1.68% and 2.98%
  Population Mitochondria Different-Phenotype (%): 8.4% and 6.55%
  Population Mitotic Cells (%): 95.83% and 85.71%
  Population Normal (%): 100%
  Population Pyknosed Nuclei (%): 26.09% and 10.19%
  Population Tubulin-Different-Phenotype (%): 12.61% and 16.67%
  Total Cell Count: 184 and 206
[2]
  Population Apoptotic (%): 10.96% and 24.49%
  Population Fragmented Nuclei (%): 7.46% and 8.67%
  Population Healthy Nuclei (%): 56.22% and 63.01%
  Population Hoechst High Intensity Objects (%): 0%
  Population Membrane Permeable-Phenotype (%): 9.73% and 2.75%
  Population Mitochondria Different-Phenotype (%): 7.96% and 16.51%
  Population Mitotic Cells (%): 89.04% and 75.51%
  Population Normal (%): 100%
  Population Pyknosed Nuclei (%): 36.32% and 28.32%
  Population Tubulin-Different-Phenotype (%): 26.55% and 38.53%
  Total Cell Count: 201 and 173
[3]
  Population Fragmented Nuclei (%): 11.21% and 6.25%
  Population Healthy Nuclei (%): 68.16% and 81.25%
  Population Hoechst High Intensity Objects (%): 0%
  Population Membrane Permeable-Phenotype (%): 3.95% and 0%
  Population Mitochondria Different-Phenotype (%): 10.53% and 7.1%
  Population Mitotic Cells (%): 95.65% and 76.92%
  Population Normal (%): 100%
  Population Pyknosed Nuclei (%): 20.63% and 12.5%
  Population Tubulin-Different-Phenotype (%): 19.08% and 13.02%
  Total Cell Count: 223 and 208
[4]
  Population Fragmented Nuclei (%): 5.12% and 8.43%
  Population Healthy Nuclei (%): 64.65% and 75.3%
  Population Hoechst High Intensity Objects (%): 0%
  Population Membrane Permeable-Phenotype (%): 7.19% and 2.4%
  Population Mitochondria Different-Phenotype (%): 10.07% and 8%
  Population Mitotic Cells (%): 92.31% and 70.37%
  Population Normal (%): 100%
  Population Pyknosed Nuclei (%): 30.23% and 16.27%
  Population Tubulin-Different-Phenotype (%): 33.09% and 40.8%
  Total Cell Count: 215 and 166
[5]
  Population Apoptotic (%): 0% and 18.75%
  Population Fragmented Nuclei (%): 7.56% and 7.18%
  Population Healthy Nuclei (%): 85.29% and 85.17%
  Population Hoechst High Intensity Objects (%): 0%
  Population Membrane Permeable-Phenotype (%): 0.99% and 1.12%
  Population Mitochondria Different-Phenotype (%): 11.82% and 3.37%
  Population Mitotic Cells (%): 100% and 81.25%
  Population Normal (%): 100%
  Population Pyknosed Nuclei (%): 7.14% and 7.66%
  Population Tubulin-Different-Phenotype (%): 5.42% and 14.04%
  Total Cell Count: 238 and 209
[6]
  Population Apoptotic (%): 27.78% and 30.77%
  Population Fragmented Nuclei (%): 8.23% and 15.18%
  Population Healthy Nuclei (%): 83.98% and 78.01%
  Population Hoechst High Intensity Objects (%): 0%
  Population Mitochondria Different-Phenotype (%): 12.89% and 4.03%
  Population Mitotic Cells (%): 72.22% and 69.23%
  Population Normal (%): 100%
  Population Pyknosed Nuclei (%): 7.79% and 6.81%
  Population Tubulin-Different-Phenotype (%): 17.01% and 47.65%
  Total Cell Count: 231 and 191
